According to ChEMBL document CHEMBL3856229, “Hybrid Antibiotic Overcomes Resistance in P. aeruginosa by Enhancing Outer Membrane Penetration and Reducing Efflux” (J Med Chem, 2016):
The source made the active and inactive calls. The rule behind the calls is not given here.

Legend:
[1] = tested on: Pseudomonas aeruginosa; experiment: Antibacterial activity against multidrug-resistant/tobramycin-susceptible Pseudomonas aeruginosa isolate 86052; type: functional
[2] = tested on: Staphylococcus aureus; experiment: Antibacterial activity against Staphylococcus aureus ATCC 29213 after 24 hrs by microtitre broth dilution method; type: functional; settings: ATCC 29213, 24 h
[3] = tested on: Staphylococcus epidermidis; experiment: Antibacterial activity against methicillin-susceptible Staphylococcus epidermidis isolate CANWARD-2008 81388 after 24 hrs by microtitre broth dilution method; type: functional; settings: isolate CANWARD-2008 81388, 24 h
[4] = tested on: Streptococcus pneumoniae; experiment: Antibacterial activity against Streptococcus pneumoniae ATCC 49619 after 24 hrs by microtitre broth dilution method; type: functional; settings: ATCC 49619, 24 h
[5] = tested on: Escherichia coli; experiment: Antibacterial activity against gentamicin/tobramycin/ciprofloxacin-resistant Escherichia coli isolate CANWARD-2011 97615 harboring AAC3-2A after 24 hrs by microtitre broth dilution method; type: functional; settings: isolate CANWARD-2011 97615, 24 h
[6] = tested on: Pseudomonas aeruginosa; experiment: Antibacterial activity against multidrug/extremely drug-resistant/colistin-susceptible Pseudomonas aeruginosa isolate 262-101856; type: functional
[7] = tested on: Pseudomonas aeruginosa; experiment: Antibacterial activity against multidrug-resistant/tobramycin-susceptible Pseudomonas aeruginosa isolate 86053; type: functional
[8] = tested on: Pseudomonas aeruginosa; experiment: Antibacterial activity against multidrug-resistant/tobramycin-susceptible Pseudomonas aeruginosa isolate 86079; type: functional
[9] = tested on: Pseudomonas aeruginosa; experiment: Antibacterial activity against multidrug-resistant/tobramycin-susceptible Pseudomonas aeruginosa isolate 92014; type: functional
[10] = tested on: Pseudomonas aeruginosa; experiment: Antibacterial activity against multidrug-resistant/tobramycin-susceptible Pseudomonas aeruginosa isolate 108590; type: functional
[11] = tested on: Pseudomonas aeruginosa; experiment: Antibacterial activity against multidrug-resistant/tobramycin-susceptible Pseudomonas aeruginosa isolate 84745; type: functional
[12] = tested on: Escherichia coli; experiment: Antibacterial activity against fluoroquinolone resistant Escherichia coli isolate 80083 harboring beta-lactamase CTX-M-15/OXA-1; type: functional
[13] = tested on: Escherichia coli; experiment: Antibacterial activity against fluoroquinolone resistant Escherichia coli isolate 90087 harboring beta-lactamase CTX-M-15/OXA-1; type: functional
[14] = tested on: Escherichia coli; experiment: Antibacterial activity against fluoroquinolone resistant Escherichia coli isolate 91191 harboring beta-lactamase CTX-M-14/TEM-1; type: functional
[15] = tested on: Escherichia coli; experiment: Antibacterial activity against fluoroquinolone resistant Escherichia coli isolate 92969 harboring beta-lactamase CTX-M-15/OXA-1; type: functional
[16] = tested on: Acinetobacter baumannii; experiment: Antibacterial activity against fluoroquinolone resistant Acinetobacter baumannii isolate ABO27; type: functional
[17] = tested on: Pseudomonas aeruginosa; experiment: Bactericidal activity against Pseudomonas aeruginosa PAO1 at 2 times MIC up to 24 hrs by time-kill kinetic study; type: functional
Summary of the method: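 PAO1 was grown in MH broth with varying concentrations of the test agent; colistin at its MIC served as comparator. Viable counts (CFU) were followed up to 24 h. There were three independent experiments, and each point is the mean of three determinations ± SEM.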

[18] = Cytotoxicity against human DU145 cells assessed as reduction in cell viability after 48 hrs by MTS assay; type: toxicity, cell-based, DU-145
[19] = tested on: Pseudomonas aeruginosa; experiment: Antibacterial activity against extremely drug-resistant Pseudomonas aeruginosa isolate 104354 infected in Galleria mellonella assessed as larvae survival at 50 mg/kg administered as single dose measured after 24 hrs (reference value: 27 %); type: functional; settings: isolate 104354, 24 h
Summary of the method: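 Galleria mellonella larvae were infected with 10^6 CFU of XDR P. aeruginosa #104354, resistant to all antipseudomonal classes except colistin. A single injected drug dose was given 2 h post-infection: 50 mg/kg with survival read at 24 h, or 75 mg/kg with survival read at 96 h. Controls were infected untreated larvae and PBS-injected larvae. Two independent experiments of 15 larvae each (n = 30).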

[20] = tested on: Pseudomonas aeruginosa; experiment: Antibacterial activity against Pseudomonas aeruginosa PAO1 assessed as fractional inhibitory concentration index after 18 hrs in presence of novobiocin by checkerboard method; type: functional
Summary of the method: (§1)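 Checkerboard combinations of the hybrid with each partner antibiotic were tested against P. aeruginosa PAO1. Interaction is expressed as the fractional inhibitory concentration (FIC) index: ≤0.5 means synergy, 1–2 no interaction, ≥4 antagonism.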

[21] = tested on: Pseudomonas aeruginosa; experiment: Antibacterial activity against Pseudomonas aeruginosa PAO1 assessed as fractional inhibitory concentration index after 18 hrs in presence of chloramphenicol by checkerboard method; type: functional; summary of the method: as §1
[22] = tested on: Pseudomonas aeruginosa; experiment: Antibacterial activity against Pseudomonas aeruginosa PAO1 assessed as fractional inhibitory concentration index after 18 hrs in presence of minocycline by checkerboard method; type: functional; summary of the method: as §1
[23] = tested on: Pseudomonas aeruginosa; experiment: Antibacterial activity against Pseudomonas aeruginosa PAO1 assessed as fractional inhibitory concentration index after 18 hrs in presence of meropenem by checkerboard method; type: functional; summary of the method: as §1
[24] = tested on: Pseudomonas aeruginosa; experiment: Potentiation of ciprofloxacin induced antibacterial activity against multidrug/extremely drug-resistant Pseudomonas aeruginosa isolate PA259-96918 assessed as ciprofloxacin MIC at <= […] ug/ml (reference value: […] ug/ml); type: functional
[25] = tested on: Pseudomonas aeruginosa; experiment: Potentiation of ciprofloxacin induced antibacterial activity against multidrug/extremely drug-resistant Pseudomonas aeruginosa isolate PA260-97103 assessed as ciprofloxacin MIC at <= […] ug/ml (reference value: […] to […] ug/ml); type: functional
[26] = tested on: Pseudomonas aeruginosa; experiment: Potentiation of moxifloxacin induced antibacterial activity against multidrug/extremely drug-resistant Pseudomonas aeruginosa isolate PA260-97103 assessed as moxifloxacin MIC at <= […] ug/ml (reference value: […] to […] ug/ml); type: functional
[27] = tested on: Pseudomonas aeruginosa; experiment: Potentiation of moxifloxacin induced antibacterial activity against multidrug/extremely drug-resistant Pseudomonas aeruginosa isolate PA262-101856 assessed as moxifloxacin MIC at <= […] ug/ml (reference value: […] to […] ug/ml); type: functional
[28] = tested on: Pseudomonas aeruginosa; experiment: Potentiation of moxifloxacin induced antibacterial activity against pandrug-resistant Pseudomonas aeruginosa isolate 91433 assessed as moxifloxacin MIC at <= […] ug/ml (reference value: 8 to […] ug/ml); type: functional
[29] = tested on: Pseudomonas aeruginosa; experiment: Antibacterial activity against pandrug-resistant Pseudomonas aeruginosa isolate 91433 in presence of <= 4 ug/ml of moxifloxacin (reference value: 8 ug/ml); type: functional
[30] = tested on: Pseudomonas aeruginosa; experiment: Antibacterial activity against pandrug-resistant Pseudomonas aeruginosa isolate 101243 in presence of <= 4 ug/ml of moxifloxacin (reference value: 8 ug/ml); type: functional
[31] = tested on: Pseudomonas aeruginosa; experiment: Induction of cytoplasmic membrane depolarization in Pseudomonas aeruginosa PAO1 by DiSC3(5) dye based fluorescence assay; type: functional
[32] = tested on: Pseudomonas aeruginosa; experiment: Induction of inner membrane permeabilization in Pseudomonas aeruginosa PAO1 assessed as accumulation of propidium iodide at 8 ug/ml after 3 to 4 hrs by fluorescence microscopy; type: functional
Summary of the method: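 PAO1 cells were treated with 8 µg/mL for 3 h at 37 °C, then stained with the membrane-impermeable nucleic-acid dye propidium iodide. Fluorescence microscopy and DIC imaging were compared against untreated cells.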

[33] = tested on: Pseudomonas aeruginosa; experiment: Antimicrobial activity against Pseudomonas aeruginosa PAO1 assessed as outer membrane damage at 8 ug/ml after 3 to 4 hrs by uranyl acetate staining based transmission electron microscopy; type: functional
Summary of the method: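 PAO1 in Mueller-Hinton broth was exposed to 8 µg/mL at 37 °C (3 h in the legend, 4 h in the text). Untreated cells were the reference. Morphology was imaged by transmission electron microscopy at 75 kV.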

[34] = tested on: Pseudomonas aeruginosa; experiment: Ratio of MIC for Pseudomonas aeruginosa PAO1 after 25 serial passages to MIC for Pseudomonas aeruginosa PAO1 prior to 25 serial passages; type: functional
Summary of the method: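 P. aeruginosa PAO1 exposed to sub-inhibitory (0.5 x MIC) drug over successive subcultures as a resistance-selection procedure. MIC compared after versus before passaging.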

With COc1c(N2C[C@@H]3CCCN(CCCCCCCCCCCCO[C@@H]4[C@@H](O[C@H]5O[C@H](CO)[C@@H](O)[C@H](N)[C@H]5O)[C@H](N)C[C@H](N)[C@H]4O[C@H]4O[C@H](CN)[C@@H](O)C[C@H]4N)[C@@H]3C2)c(F)cc2c(=O)c(C(=O)O)cn(C3CC3)c12.Cl.Cl.Cl.Cl.Cl the MIC [1] was 2 µg/mL, the MIC [2] was 1 µg/mL and the MIC [3] was 2 µg/mL. It also gave an MIC [4] of 1 µg/mL, an MIC [5] of 128 µg/mL and an MIC [6] of 4 µg/mL. It also gave an MIC [7] of 4 µg/mL, an MIC [8] of 4 µg/mL and an MIC [9] of 4 µg/mL. The MIC [10] was 2 µg/mL, the MIC [11] was 8 µg/mL and the MIC [12] was at least 64 µg/mL. For the same compound, the MIC [13] was at least 64 µg/mL, the MIC [14] was at least 64 µg/mL and the MIC [15] was at least 64 µg/mL. The MIC [16] was 8 to 64 µg/mL, the Activity [17] was “Active” and the CC50 at 48 h [18] was over 30 µM. For the same compound, the survival at 50 mg/kg [19] was 100%, the “fractional inhibitory concentration index (FICI)” value [20] was 0.12 and the “fractional inhibitory concentration index (FICI)” value [21] was 0.15. The “fractional inhibitory concentration index (FICI)” value [22] was 0.15, the “fractional inhibitory concentration index (FICI)” value [23] was 2 and the MIC [24] was under 1 µg/mL. The MIC [25] was 1 µg/mL, the MIC [26] was 1 µg/mL and the MIC [27] was 2 µg/mL. The MIC [28] was 0.12 µg/mL, the MIC [29] was under 1 µg/mL and the MIC [30] was under 1 µg/mL. For the same compound, the Activity [31] was “Dose-dependent effect”, the Activity [32] was “Active” and the Activity [33] was “Active”. It also gave a Ratio [34] of 2.
